Reference: publication PMC5116011 (The Journal of antibiotics, 2016)
≈ marks a conversion by molar mass, not a printed value. Like-named read-outs stand apart in the source and are kept apart here.

Tests used:
P. vulgaris ATCC 33420 = assay: MIC, microbroth dilution in Mueller-Hinton broth; type: cell-based; details: Proteus vulgaris, ATCC33420, read-out: MIC PV
S. pyogenes ATCC700294 = assay: MIC, microbroth dilution in Mueller-Hinton broth; type: cell-based; details: Streptococcus pyogenes, ATCC700294, read-out: MIC SPy
In short: (§1)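 CLSI broth microdilution in cation-adjusted Mueller-Hinton broth. Inocula were grown from MH agar colonies in MH broth, with a final inoculum of 10^5 CFU/ml. Test compound final range was 200–0.2 µg/ml, incubated 37°C for 18–20 h. MIC was the lowest concentration preventing visible growth. Runs were at least duplicate, and the mean MIC was reported.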

[1] = test system: E. coli BW25113 ΔtolC derivative JW5503-1; assay: MIC, microbroth dilution in Mueller-Hinton broth; type: cell-based, Escherichia coli; details: for MIC: Escherichia coli
B. subtilis ATCC23857 = assay: MIC, microbroth dilution in Mueller-Hinton broth; type: cell-based; details: Bacillus subtilis, ATCC23857, read-out: MIC BS
In short: as §1

E. faecalis ATCC33186 = assay: MIC, microbroth dilution in Mueller-Hinton broth; type: cell-based; details: Enterococcus faecalis, ATCC33186, read-out: MIC EF
In short: as §1

P. aeruginosa PA01 = assay: MIC, microbroth dilution in Mueller-Hinton broth; type: cell-based, Pseudomonas aeruginosa; details: for MIC PA MH+BP/CCCP / MIC PA +: P. aeruginosa PA01; for MIC PA MH+BP/CCCP: MH broth with 30 µg/ml 2,2′-bipyridyl and 50 µg/ml CCCP; for MIC PA +: with clavulanic acid (6µg/ml); for MIC: Pseudomonas aeruginosa
[2] = test system: S. aureus -ATCC29213 (MSSA); assay: MIC, microbroth dilution in Mueller-Hinton broth; type: cell-based; details: Staphylococcus aureus, read-out: MIC MSSA
In short: as §1

E. coli BW25113 = assay: MIC, microbroth dilution in Mueller-Hinton broth; type: cell-based, Escherichia coli; details: for MIC EC MH+BP/CCCP: MH broth with 30 µg/ml 2,2′-bipyridyl and 50 µg/ml CCCP; for MIC EC +: with clavulanic acid (6µg/ml); for MIC: Escherichia coli, BW25113, read-out: MIC EC, E. coli BW25113
S. aureus NRS 70 (MRSA) = assay: MIC, microbroth dilution in Mueller-Hinton broth; type: cell-based; details: Staphylococcus aureus, MRSA|NRS70, read-out: MIC MRSA
In short: as §1

P. mirabilis ATCC 25933 = assay: MIC, microbroth dilution in Mueller-Hinton broth; type: cell-based; details: Proteus mirabilis, ATCC25933, read-out: MIC PM
S. pneumoniae R6 = assay: MIC, microbroth dilution in Mueller-Hinton broth; type: cell-based; details: Streptococcus pneumoniae, R6, read-out: MIC SP
In short: as §1

B. anthracis sterne = assay: microbe, parasite or virus in culture; type: cell-based; details: Bacillus anthracis, read-out: MIC BA
[3] = test system: E. coli BW25113 ΔampC derivative JW4111-2; type: cell-based, Escherichia coli; details: for MIC: Escherichia coli, BW25113, read-out: MIC ECΔampC −
[4] = Relative binding affinity; type: physicochemical
In short: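 Chelator:Fe(III) stoichiometry was found by the continuous variation method. The apparent iron constant came from the drop in 460 nm absorbance of the preformed test compound–Fe(III) complex as EDTA concentration was raised. pM was calculated as –log free [Fe3+].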

[5] = test system: E. coli ATCC 35218 (Low-level TEM-1); assay: MIC with and without clavulanic acid; type: cell-based; details: with clavulanic acid (6 µg/ml)
In short: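 Mueller-Hinton broth microdilution per CLSI, run in parallel without and with the β-lactamase inhibitor clavulanic acid (6 µg/ml). MH-broth-grown inoculum was at 10^5 CFU/ml final, with test compound at 200–0.2 µg/ml final. Incubation was 37°C, 18–20 h, and the visible-growth endpoint was read. At least duplicate determinations; the mean MIC was reported.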

[6] = BW25113, read-out: MIC ECΔtolC MH
[7] = BW25113, read-out: MIC ECΔtolC MH+BP

Compound	MIC (P. vulgaris ATCC 33420)	MIC (S. pyogenes ATCC700294)	MIC ([1]; BW25113, read-out: MIC ECΔtolC)	MIC [1, 6]	MIC [1, 7]	MIC ECΔtolC MH+BP/CCCP [1]	MIC ECΔtolC MH+CCCP [1]	MIC (B. subtilis ATCC23857)	MIC (E. faecalis ATCC33186)	MIC PA MH+BP/CCCP (P. aeruginosa PA01)	MIC PA + (P. aeruginosa PA01)	MIC (P. aeruginosa PA01; PA01, read-out: MIC PA)	MIC (P. aeruginosa PA01; PA01, read-out: MIC PA MH)	MIC (P. aeruginosa PA01; PA01, read-out: MIC PA MH+BP)	MIC (P. aeruginosa PA01; PA01, read-out: MIC PA MH+CCCP)	MIC [2]	MIC EC MH+BP/CCCP (E. coli BW25113; E. coli BW25113)	MIC EC + (E. coli BW25113; E. coli BW25113)	MIC (E. coli BW25113; Mueller-Hinton broth (Table 2))	MIC (S. aureus NRS 70 (MRSA))	further results
CC1(C)SC2C(NC(=O)C(NC(=O)C3=C(O)CN(c4ccccc4)C3=O)c3ccccc3)C(=O)N2C1C(=O)O (centres unmarked) [Compound 2919]	25 µg/mL (≈ 45.4 µM)	0.78 µg/mL (≈ 1.42 µM)	3.13 µg/mL (≈ 5.68 µM)	6.25 µg/mL (≈ 11.4 µM)	3.13 µg/mL (≈ 5.68 µM)	1.56 µg/mL (≈ 2.83 µM)	3.13 µg/mL (≈ 5.68 µM)	1.56 µg/mL (≈ 2.83 µM)	25 µg/mL (≈ 45.4 µM)	12.5 µg/mL (≈ 22.7 µM)	12.5 µg/mL	50 µg/mL (≈ 90.8 µM)	50 µg/mL (≈ 90.8 µM)	50 µg/mL (≈ 90.8 µM)	25 µg/mL (≈ 45.4 µM)	0.78 µg/mL (≈ 1.42 µM)	25 µg/mL (≈ 45.4 µM)	50 µg/mL	6.25 to 12.5 µg/mL (≈ 11.4 to 22.7 µM)	50 µg/mL (≈ 90.8 µM)	MIC EC (E. coli BW25113; E. coli BW25113, Mueller-Hinton broth (Table 2)): 12.5 µg/mL (≈ 22.7 µM); MIC (P. mirabilis ATCC 25933): 50 µg/mL (≈ 90.8 µM); MIC (S. pneumoniae R6): < 0.2 µg/mL; MIC (B. anthracis sterne): 3.13 µg/mL (≈ 5.68 µM); MIC [3]: 12.5 µg/mL (≈ 22.7 µM); MIC ECΔampC + [3]: 6.25 µg/mL
CC1(C)SC2C(NC(=O)C(NC(=O)C3=C(O)C4CCCN4C3=O)c3ccccc3)C(=O)N2C1C(=O)O (centres unmarked) [Compound 2780]	12.5 µg/mL (≈ 24.3 µM)	0.78 µg/mL (≈ 1.52 µM)	6.25 µg/mL (≈ 12.1 µM)	6.25 µg/mL (≈ 12.1 µM)	6.25 µg/mL (≈ 12.1 µM)	3.13 µg/mL (≈ 6.08 µM)	3.13 µg/mL (≈ 6.08 µM)	0.78 µg/mL (≈ 1.52 µM)	25 µg/mL (≈ 48.6 µM)	6.25 µg/mL (≈ 12.1 µM)	12.5 µg/mL	25 µg/mL (≈ 48.6 µM)	25 µg/mL (≈ 48.6 µM)	25 µg/mL (≈ 48.6 µM)	6.25 µg/mL (≈ 12.1 µM)	0.39 µg/mL (≈ 0.758 µM)	25 µg/mL (≈ 48.6 µM)	50 µg/mL	200 µg/mL (≈ 389 µM)	50 µg/mL (≈ 97.2 µM)	MIC (P. aeruginosa PA01; PA01, read-out: MIC PA −): 25 µg/mL (≈ 48.6 µM); MIC (P. mirabilis ATCC 25933): 1.56 µg/mL (≈ 3.03 µM); MIC (S. pneumoniae R6): 0.39 µg/mL (≈ 0.758 µM); MIC (B. anthracis sterne): 1.56 µg/mL (≈ 3.03 µM); MIC [3]: 12.5 µg/mL (≈ 24.3 µM); MIC ECΔampC + [3]: 3.13 µg/mL
CC1(C)SC2C(NC(=O)C(NC(=O)C3=C(O)C(Cc4ccsc4)NC3=O)c3ccccc3)C(=O)N2C1C(=O)O (centres unmarked) [Compound 2916]	6.25 µg/mL (≈ 11 µM)	0.39 µg/mL (≈ 0.683 µM)	1.56 µg/mL (≈ 2.73 µM)	1.56 µg/mL (≈ 2.73 µM)	1.56 µg/mL (≈ 2.73 µM)	0.78 µg/mL (≈ 1.37 µM)	0.78 µg/mL (≈ 1.37 µM)	1.56 µg/mL (≈ 2.73 µM)	25 µg/mL (≈ 43.8 µM)	6.25 µg/mL (≈ 11 µM)	6.25 µg/mL	25 µg/mL (≈ 43.8 µM)	25 µg/mL (≈ 43.8 µM)	25 µg/mL (≈ 43.8 µM)	12.5 µg/mL (≈ 21.9 µM)	< 0.2 µg/mL	12.5 µg/mL (≈ 21.9 µM)	12.5 µg/mL	50 µg/mL (≈ 87.6 µM)	50 µg/mL (≈ 87.6 µM)	pM (–log [Fe^3+]) ([4]; 10^−5 M total iron chelator and 10^−6 M total Fe^3+ at pH 7.4): 20.3; apparent binding constant (Kd, app) for iron (III) ([4]; EDTA competition, MeOH:Tris buffer, pH 7.4 (98:2), 3:1 complex): 0.55 × 10^−29 M^3; MIC ATCC 35218 (Low-level TEM-1) + CLV [5]: 25 µg/mL; MIC (P. mirabilis ATCC 25933): 6.25 µg/mL (≈ 11 µM); MIC (S. pneumoniae R6): < 0.2 µg/mL; MIC (B. anthracis sterne): 1.56 µg/mL (≈ 2.73 µM); MIC [3]: 6.25 µg/mL (≈ 11 µM); MIC ECΔampC + [3]: 3.13 µg/mL
